Source: ChEMBL document CHEMBL1152574, “Novel 2H-isoquinolin-3-ones as antiplasmodial falcipain-2 inhibitors” (Bioorg Med Chem, 2009)

Tests used:
Cathepsin B = Cathepsin B (Homo sapiens, UniProt P07858); experiment: Inhibition of human cathepsin B
Procathepsin L = Procathepsin L (Homo sapiens, UniProt P07711); experiment: Inhibition of human cathepsin L
Plasmodium falciparum = experiment: Antiplasmodial activity against Plasmodium falciparum FcBR; format: functional, organism-based; conditions: FCBR/Columbia
Summary of the method: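 Synchronized ring-stage parasites (strain FCBR) grown in human RBC (A Rh+), RPMI 1640 with 25 mM HEPES, 20 mM bicarbonate, 0.5% AlbuMAX I, 2.5% hematocrit, 37 °C under 94% N₂/1% O₂/5% CO₂; plated at 1% parasitemia with compounds (DMSO stock diluted 10-fold in 50% ethanol), 100–0.0488 µM, in quadruplicate; 50% ethanol as negative control; dose-dependent effect on development quantified.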

[1] = Inhibition of Plasmodium falciparum falcipain-2
Summary of the method: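 Recombinant FP-2 in 100 mM sodium acetate pH 5.5, 10 mM DTT, substrate Cbz-Phe-Arg-AMC; reversibility screen at 100 µM with E-64 control, then continuous progress-curve assays with 0–100 µM inhibitor; fluorescence ex 365/em 460 nm; run twice; Ki from Dixon plot, corrected to zero substrate using Km 21.5 µM.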

Rhodesain = Rhodesain (Trypanosoma brucei rhodesiense, UniProt Q95PM0); experiment: Inhibition of Trypanosoma brucei rhodesiense rhodesain
Rhodesain, sequence (Q95PM0 whole entry): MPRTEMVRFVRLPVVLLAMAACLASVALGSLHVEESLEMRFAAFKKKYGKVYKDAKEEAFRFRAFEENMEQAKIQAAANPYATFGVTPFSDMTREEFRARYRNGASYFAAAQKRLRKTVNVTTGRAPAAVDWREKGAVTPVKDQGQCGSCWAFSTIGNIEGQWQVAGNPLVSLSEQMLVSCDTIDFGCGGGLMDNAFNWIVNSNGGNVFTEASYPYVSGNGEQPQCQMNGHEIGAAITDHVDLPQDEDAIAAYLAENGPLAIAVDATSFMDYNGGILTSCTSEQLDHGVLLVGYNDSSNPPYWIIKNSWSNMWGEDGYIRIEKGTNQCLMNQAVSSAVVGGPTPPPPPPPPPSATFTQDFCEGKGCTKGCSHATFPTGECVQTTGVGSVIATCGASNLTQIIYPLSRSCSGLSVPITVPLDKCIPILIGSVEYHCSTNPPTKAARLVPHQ
Summary of the method: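 Continuous fluorometric progress-curve assay in 100 mM sodium acetate, pH 5.5, with 10 mM DTT. Substrate is Cbz-Phe-Arg-AMC (40 or 10, depending on enzyme). Inhibitors come from DMSO stocks, at increasing concentrations up to 100. AMC read at ex 365/em 460 nm, each assay run twice. Kiapp is taken from a Dixon plot and corrected to zero substrate with Km to give Ki.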

Procathepsin L, sequence (P07711 whole entry): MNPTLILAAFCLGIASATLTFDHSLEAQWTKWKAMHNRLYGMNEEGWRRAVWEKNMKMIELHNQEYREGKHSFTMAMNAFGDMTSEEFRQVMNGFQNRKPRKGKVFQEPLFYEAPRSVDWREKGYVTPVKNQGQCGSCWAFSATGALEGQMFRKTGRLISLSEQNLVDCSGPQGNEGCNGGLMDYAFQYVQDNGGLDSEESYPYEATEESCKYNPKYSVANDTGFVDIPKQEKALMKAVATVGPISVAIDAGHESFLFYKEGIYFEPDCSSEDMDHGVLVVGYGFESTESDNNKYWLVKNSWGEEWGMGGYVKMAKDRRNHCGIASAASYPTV

Structure (SMILES): CC(=O)Oc1cc2cc3c(cc2c(-c2ccc(N)cc2)n1)OCO3
- Ki (Cathepsin B; read-out: Ki): 6.7 µM
- Ki (Procathepsin L): 13.6 µM
- IC50 (Plasmodium falciparum): 58.8 µM
- Ki [1]: 19.7 µM
- Ki (Rhodesain; read-out: Ki): 38.3 µM

Structure (SMILES): COc1ccc(-c2c3cc4c(cc3cc(=O)n2NC(=O)OC(C)(C)C)OCO4)cc1
- Ki (Cathepsin B; read-out: Ki): 7.5 µM
- Ki (Procathepsin L): 4.1 µM
- IC50 (Plasmodium falciparum): 7.7 µM
- Ki [1]: 24.4 µM
- Ki (Rhodesain; read-out: Ki): 19.4 µM

Structure (SMILES): CCOC(=O)Nn1c(-c2ccc(OC)cc2)c2cc3c(cc2cc1=O)OCO3
- Ki (Cathepsin B; read-out: Ki): 16.7 µM
- Ki (Procathepsin L): 7.7 µM
- IC50 (Plasmodium falciparum): 8.4 µM
- Ki [1]: 62.7 µM
- Ki (Rhodesain; read-out: Ki): 9.4 µM

Structure (SMILES): COc1ccc(-c2c3cc4c(cc3cc(=O)n2NC(=O)Nc2ccc(C(C)=O)cc2)OCO4)cc1
- Ki (Cathepsin B; read-out: Ki): 3.7 µM
- Ki (Procathepsin L): 2.1 µM
- IC50 (Plasmodium falciparum): 11.8 µM
- Ki [1]: 5.9 µM
- Ki (Rhodesain; read-out: Ki): 14 µM

Structure (SMILES): COc1ccc(-c2c3cc(OC)c(OC)cc3cc(=O)n2NC(=O)OC(C)(C)C)cc1
- Ki (Cathepsin B): Not Active
- Ki (Procathepsin L): 39.7 µM
- IC50 (Plasmodium falciparum): 9.3 µM
- Ki [1]: 40.3 µM
- Ki (Rhodesain): Not Active

Structure (SMILES): COc1ccc(-c2c3cc4c(cc3cc(=O)n2NC(=O)Nc2ccc(SC)cc2)OCO4)cc1
- Ki (Cathepsin B; read-out: Ki): 4 µM
- Ki (Procathepsin L): 0.85 µM
- IC50 (Plasmodium falciparum): > 100 µM
- Ki [1]: 6.5 µM
- Ki (Rhodesain; read-out: Ki): 18.7 µM

Structure (SMILES): COc1ccc(-c2c3cc4c(cc3cc(=O)n2N)OCO4)cc1
- Ki (Cathepsin B; read-out: Ki): 16.3 µM
- Ki (Procathepsin L): 7 µM
- IC50 (Plasmodium falciparum): 25.5 µM
- Ki [1]: 15 µM
- Ki (Rhodesain; read-out: Ki): 6.3 µM

Structure (SMILES): COc1ccc(-c2c3cc(OCc4ccccc4)c(OCc4ccccc4)cc3cc(=O)n2N)cc1
- Ki (Cathepsin B; read-out: Ki): 3.3 µM
- Ki (Procathepsin L): 4.2 µM
- IC50 (Plasmodium falciparum): 16.9 µM
- Ki [1]: 2.3 µM
- Ki (Rhodesain; read-out: Ki): 4 µM

Structure (SMILES): Cc1cc2cc3c(cc2c(-c2ccc(N)cc2)n1)OCO3
- Ki (Cathepsin B; read-out: Ki): 6.9 µM
- Ki (Procathepsin L): 8.7 µM
- IC50 (Plasmodium falciparum): 38.8 µM
- Ki [1]: 7.3 µM
- Ki (Rhodesain; read-out: Ki): 19.4 µM

Structure (SMILES): CC(C)C[C@H](NC(=O)[C@H]1O[C@@H]1C(=O)O)C(=O)NCCCCN=C(N)N [E-64]
- Ki (Cathepsin B; read-out: Ki): 16 µM
- Ki [1]: 0.29 µM
